# High-throughput results deposited in PubChem BioAssay by several laboratories.
# PHOSPHO1 block = blocks human PHOSPHO1 phosphatase activity. AID 1565. 290,000 tested, 1.1% active. inhibition, % at 13.3 µM. recombinant PHOSPHO1, absorbance phosphatase assay; in the data active = inhibition above about 60%
# Target sequence (Q8TCT1 whole entry, looked up): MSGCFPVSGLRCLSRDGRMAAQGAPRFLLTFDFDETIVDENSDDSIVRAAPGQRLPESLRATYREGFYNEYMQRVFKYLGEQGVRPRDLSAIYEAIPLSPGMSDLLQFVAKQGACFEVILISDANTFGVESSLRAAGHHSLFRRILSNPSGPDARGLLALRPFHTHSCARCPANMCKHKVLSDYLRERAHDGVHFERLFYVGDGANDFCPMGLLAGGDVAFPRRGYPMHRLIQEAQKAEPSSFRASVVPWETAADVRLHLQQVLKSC
# ALR inh = blocks human ALR sulfhydryl oxidase activity. 290,000 tested, 3.8% active. purified ALR, DTT oxidation, H2O2 HRP-luminol luminescence. P55789. inhibition, % (concentration not given with the values). AID 485317;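 active = mean replicate inhibition above about 79%, with every replicate also reaching it, limit read from the data; inconclusive = only one of the two criteria met; inactive = mean below limit and not every replicate reaching it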
# Target sequence (P55789 whole entry, looked up): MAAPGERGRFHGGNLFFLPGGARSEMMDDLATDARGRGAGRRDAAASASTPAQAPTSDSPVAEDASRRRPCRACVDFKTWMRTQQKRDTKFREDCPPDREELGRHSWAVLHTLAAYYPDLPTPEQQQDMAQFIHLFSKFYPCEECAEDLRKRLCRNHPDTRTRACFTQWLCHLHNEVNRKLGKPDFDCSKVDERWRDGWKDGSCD
# HSF1 activator = increases HSF-1 driven luciferase reporter signal; activation, % at 9 µM; NIH3T3-HGL HSF-1 luciferase reporter, MG132, 8 h; 100% = twice DMSO control signal; 300,000 tested, 1.7% active;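 active = mean replicate activation of at least 50% with a set share of replicates each reaching 50%; inconclusive = only one of those two conditions met; inactive = mean below 50% and too few replicates reaching it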;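 note: 0% = median of the neutral control wells and 100% = twice that signal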
# core dimer inh = blocks dimerization of HCV core protein | TR-FRET GST/Flag-core106 dimerization, 1536-well | inhibition, % at 5 µM | 300,000 tested, 0.33% active | AID 1899;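 active = inhibition above the mean of all tested compounds plus 3 SD, set per screening campaign, cut at about 45% in these data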
#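 Assay system – GST-tagged and Flag-tagged HCV core protein residues 1-106 · Quantity – core106 proteins, GST 13.5 nM and Flag 17 nM · Benchmarks – unlabelled core106 and no-GST-core106 wells · Read-out basis – percent inhibition of core106 dimerization signal · Detection – time-resolved FRET, ex 340 nm, em 617 and 671 nm · Schedule – 4 h at 22.5 °C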
# AI-2 QS modul = modulators of Vibrio harveyi AI-2 quorum sensing system. Vibrio harveyi JMH597 AI-2 luminescence/OD600 ratio, 9 h; hits give low values; strain lacks LuxN and CqsS sensors; 0 = neutral-control median. activity change, % at 7.5 µM. 300,000 tested, 0.4% active. AID 2094; in the data active = activity change below about -75%, passing the limit was not always enough; inconclusive = no clear call, values can overlap the other calls;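 note: luminescence divided by OD600 gain over 9 h not by final OD600 alone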
# HSF1 inhib = HSF1 inhibition; AID 2098; NIH3T3-HGL HSE-luciferase, MG132-induced, luminescence 8 h; hits give low values; 300,000 tested, 0.77% active; activity change, negative = inhibition, % at 7.5 µM (by protocol);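 active = more than half of replicate wells show activity change below -50%, luminescence cut by over half; inconclusive = some wells, but at most half, below -50%; inactive = no replicate well below -50%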;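 note: luciferase reports HSF-1 transcriptional activity via heat shock element; 0% = median of DMSO wells and -100% = zero luminescence signal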
# Active calls of the source: *; ? = inconclusive; · = no result shown. Shown are actives, neighbours in structure and some others; about 6.8% of the full set was active somewhere.
SMILES,PHOSPHO1 block,ALR inh,HSF1 activator,core dimer inh,AI-2 QS modul,HSF1 inhib
CCOC(=O)C(=Cc1ccc(Br)cc1)C(=O)OCC,42.1,53.2,148.3*,·,16.2,113.2
CCn1c(SCc2ccccc2F)nnc1-c1ccncc1,·,-1.8,-6.4,4.9,24.0,-7.5
COc1ccc(NC(=O)c2ccc([N+](=O)[O-])o2)cc1,·,-27.2,64.4*,-9.0,-4.3,43.5
Cc1nc2cc(C(=O)O)ccc2s1,3.6,-1.0,-19.0,-1.9,11.4,-11.8
Cc1ccc(SCC(=O)c2ccc(CC(=O)O)s2)cc1,-5.9,·,9.0,2.8,7.1,-5.6
Cc1cc(C(=O)COC(=O)Cc2ccc(Br)cc2)c(C)n1C,·,1.5,·,·,·,·
O=C1CCN(N=Nc2cccc(Cl)c2)N1,71.9*,10.8,-1.6,6.2,6.4,-5.7
S=c1[nH]nc(-c2ccccn2)n1/N=C/c1ccc(-c2ccccc2Cl)o1,45.9,96.7*,-7.0,7.1,45.1,1.0
CCOc1ccc(CN2CCN(Cc3cccn3-c3nccs3)CC2CCO)cc1 (stereo not given),19.7,-15.1,-7.3,3.1,10.3,-0.9
CCOC(=O)C1CCN(C(=O)c2ccccc2CCc2ccccc2)CC1,·,-55.4,-0.9,11.8,16.5,-8.6
CCOc1cccc(/C=N/NC(=O)c2ccc3c(c2)OCCO3)c1O,34.4,90.3*,23.0,2.2,-9.2,14.7
COc1ccc2nc(SCC(=O)NCc3ccc(S(N)(=O)=O)cc3)[nH]c2c1,46.6,-13.7,-5.8,-1.4,16.3,-5.5
NC(=O)c1ccc(NC(=O)C2CCCO2)cc1 (stereo not given),25.7,-10.6,-10.6,-1.1,10.3,2.9
CCCNC(=O)c1ccc(COc2cccc3ccccc23)o1,29.1,-7.1,7.7,21.9,7.7,-0.3
O=C(OCc1nnn(Cc2ccccc2)c1-c1c(COC(=O)c2ccccc2)nnn1Cc1ccccc1)c1ccccc1,48.5,-2.1,·,14.2,·,·
CN(C)c1ccc(/C=C(\NC(=O)c2ccccc2)C(=O)NCCN2CCOCC2)cc1,-114.0,·,-11.8,-9.1,4.5,1.2
CN(C)c1ccc(/C=C/c2ccc3ccccc3n2)cc1,31.6,44.4,-87.2,-27.9,0.3,-84.9*
Cc1ccc(-c2cc(C(=O)N3CCN(c4ncccn4)CC3)c3cc(Br)ccc3n2)o1,37.8,1.3,75.7*,40.5,36.7,47.3
O=C(COC(=O)CSc1ccc([N+](=O)[O-])cc1)NCC1CCCO1 (stereo not given),36.0,99.0*,32.8,·,18.3,3.6
O=C(c1ccc2c(c1)OCO2)N1CCN=C1SCc1cccnc1,12.6,97.6*,0.4,0.6,17.1,-1.9
Nc1ccc(C(=O)N/N=C/c2cn(Cc3ccccc3F)c3ccccc23)cc1,41.4,-11.4,15.0,·,15.2,-6.4
O=C(CN1C(=O)NC2NC(=O)NC21)NC1CCCCC1 (stereo not given),·,-0.5,-21.1,-3.7,30.6,1.2
Cc1ccccc1NC(=O)CCNS(=O)(=O)c1cccc2nsnc12,26.5,·,39.8,-11.7,6.1,15.0
COc1ccc(-c2nc(CS(=O)(=O)CC(=O)NCCCc3ccccc3)c(C)o2)cc1,14.0,?,-20.0,-4.4,-7.8,-1.4
CC(=O)c1cccc(NC(=O)N2CCCC2C(=O)Nc2c(C)cccc2C)c1 (stereo not given),18.2,-14.1,13.3,1.8,3.8,-7.4
SMILES,PHOSPHO1 block,ALR inh,HSF1 activator,core dimer inh,AI-2 QS modul,HSF1 inhib
CN(C(=O)COC(=O)c1ccccc1Nc1ccccc1)C1CCS(=O)(=O)C1 (stereo not given),37.3,98.6*,0.1,-2.7,13.3,1.7
COc1ccc(-c2nc(CS(=O)CC(=O)NCc3ccco3)c(C)o2)cc1 (stereo not given),10.8,98.9*,-11.2,11.8,49.8,-1.4
CCOC(=O)N1CCN(CC(=O)Nc2cc(OC)c(OC)cc2C#N)CC1,24.5,-9.9,0.4,2.1,19.4,1.2
COc1ccc(-c2nc(CS(=O)CC(=O)NCCC3=CCCCC3)c(C)o2)cc1 (stereo not given),43.5,99.2*,5.8,16.8,31.0,10.1
CCC(C)NC(=O)CSc1ccc(NC(C)=O)cc1 (stereo not given),-1.2,-2.7,0.0,1.0,13.3,-8.4
CC(=O)Oc1ccc(C(=O)[C@H]2[C@H]3C(=O)N(c4cccc5ccccc45)C(=O)[C@H]3[C@@H]3C=CC=NN32)cc1,18.6,-5.0,-1.1,52.1*,28.1,-8.3
CC(C)c1onc(C(=O)NCCc2ccccc2)c1[N+](=O)[O-],-7.1,2.7,60.6*,7.6,3.2,10.8
CCOc1ccc(CCNC(=O)COC(=O)COc2ccccc2C)cc1OCC,·,-9.5,-20.4,6.6,24.6,-4.7
Cc1ccc(C2=NN(C(=O)CCl)C(c3cccs3)C2)o1 (stereo not given),-1.8,97.6*,58.4*,4.3,-0.8,31.0
Cc1ccc(NC(=O)c2cnccn2)cc1S(=O)(=O)N1CCCCCC1,·,3.0,·,·,·,·
CCOCC(=O)Nc1cc(S(=O)(=O)N2CCOCC2)ccc1N1CCCCC1,74.9*,0.6,3.3,21.2,34.3,13.0
O=S(=O)(c1ccc(F)cc1)N1CCN=C1SCc1cccnc1,-15.4,98.0*,10.1,-0.7,9.0,8.3
COc1ccccc1NC(=O)C(CC(C)C)NC(=O)C1CCCCC1 (stereo not given),4.6,-3.4,9.2,-1.9,-2.5,3.9
Cc1ccc(-c2[nH]c(-c3ccc(C(=O)O)cc3)nc2-c2ccccc2)cc1,-12.5,99.3*,-6.1,17.9,65.6,1.9
CCOC(=O)N1CCN(c2cc3[nH]c(=S)[nH]c3cc2F)CC1,57.4,90.4*,2.4,-0.2,14.6,2.2
CCCN(Cc1cc2cc(OC)ccc2[nH]c1=O)C(=O)c1ccncc1,9.6,-38.3,-10.3,1.4,17.3,-0.8
CSc1nc(C=Nc2ccccc2Cl)c(O)n1Cc1cccc(Cl)c1,88.2*,-0.4,7.9,3.4,17.2,-1.7
Cc1ccc(C2=NOC(=O)/C2=C\C=C\c2ccccc2)cc1,8.4,·,133.2*,·,49.9,77.4
Cc1cccc(-c2cccc(NC(=O)C3CCCN(C(=O)c4cccnc4)C3)c2)c1 (stereo not given),17.0,-13.1,66.6*,·,11.6,20.8
CCCCc1ccc(NC(=O)CSCc2cc(=O)[nH][nH]2)cc1,17.1,78.8*,11.9,0.5,-18.4,12.4
COc1cc(/C=C2\C(=O)NN(c3ccc(C)cc3)C2=O)cc([N+](=O)[O-])c1O,34.2,98.7*,-2.1,-3.1,58.5,2.7
CCN(C(=S)NCc1ccccc1)c1ccccc1,-42.3,-5.2,33.0,12.0,6.0,3.6
CCn1c2ccccc2c2cc(NC(=O)C(=O)N3CCOCC3)ccc21,32.4,91.2*,29.6,-8.4,18.2,7.9
COc1ccc(-c2noc(CN(C)S(=O)(=O)c3ccccc3)n2)cc1OC,·,96.6*,-20.7,0.0,21.5,3.2
